# Results: ChEMBL document CHEMBL2177092, “Phosphoramidate ProTides of the anticancer agent FUDR successfully deliver the preformed bioactive monophosphate in cells and confer advantage over the parent nucleoside” (J Med Chem, 2011)
# Experiments:
# L1210 [1] = assay: Ratio of IC50 for Mycoplasma hyorhinis-infected mouse L1210 cells to IC50 for mouse L1210/0 cells after 48 hrs by cell counting; type: functional
# Procedure, shortened: (§1)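 Murine L1210/0 cells were compared with L1210/TK cells, selected for resistance to 5-bromo-2'-dUrd, and with L1210.Hyor cells, chronically infected with Mycoplasma hyorhinis. Cells were grown in DMEM with 10% FBS, 10 mM Hepes and 1 mM pyruvate at 37 °C and 5% CO2, then seeded at 60 000 cells/well with compound. They were Coulter-counted after 48 h. […] Mean of 2–4 experiments.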
# CCRF-CEM [2] = assay: Cytostatic activity against thymidine-kinase deficient human CEM cells after 72 hrs by cell counting; type: functional, cell-based
# Procedure, shortened: (§2)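 Suspension leukemia cells in DMEM with 10% FBS, 10 mM Hepes and 1 mM sodium pyruvate at 37 °C under 5% CO2. Seeded at 60 000 cells/well with graded compound levels. Grown 48 h (L1210) or 72 h (CEM), then counted by Coulter counter. Mean ± SD of two to four independent experiments.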
# HeLa [3] = assay: Cytostatic activity against thymidine-kinase deficient human HeLa cells […]; type: functional, cell-based
# L1210 [4] = assay: Cytostatic activity against thymidine-kinase deficient mouse L1210 cells after 48 hrs by cell counting; type: functional, cell-based; details: L1210, 48 h; procedure, shortened: as §2
# HeLa [5] = assay: Cytostatic activity against human HeLa cells […] by cell counting; type: functional, cell-based
# CCRF-CEM [6] = assay: Cytostatic activity against human CEM/0 cells after 72 hrs by cell counting; type: functional, cell-based
# Procedure, shortened: (§3)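 Suspension leukemia cells in DMEM with 10% FBS, 10 mM Hepes and 1 mM sodium pyruvate at 37 °C under 5% CO2. Seeded at 60 000 cells/well with graded compound levels. Grown 48 h (L1210) or 72 h (CEM), then counted by Coulter counter. […] Mean ± SD of two to four independent experiments.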
# L1210 [7] = assay: Cytostatic activity against Mycoplasma hyorhinis-infected mouse L1210 cells after 48 hrs by cell counting; type: functional, cell-based; details: L1210, 48 h; procedure, shortened: as §2
# [8] = Cytostatic activity against mouse L1210/0 cells after 48 hrs by cell counting; type: functional, cell-based; details: L1210/0, 48 h; procedure, shortened: as §2
# CCRF-CEM [9] = assay: Cytostatic activity against ENT1 transporter-deficient human CEM cells after 72 hrs by cell counting; type: functional, cell-based; procedure, shortened: as §3
# CCRF-CEM [10] = assay: Cytostatic activity against human CEM cells expressing human ENT1 transporter after 72 hrs by cell counting; type: functional, cell-based; procedure, shortened: as §3
# CCRF-CEM [11] = assay: Cytostatic activity against human CEM cells expressing human ENT1 transporter after 72 hrs by cell counting in presence of dipyridamole; type: functional, cell-based
# Procedure, shortened: (§4)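 CEM/hEnt-1 cells with 10 μM dipyridamole or 10 μM NBMPR added alongside graded compound levels, in DMEM with 10% FBS, 10 mM Hepes and 1 mM sodium pyruvate at 37 °C under 5% CO2. Seeded at 60 000 cells/well, counted by Coulter counter after 3 days.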
# CCRF-CEM [12] = assay: Ratio of IC50 for human CEM cells expressing human ENT1 transporter in presence of NBMPR to IC50 for human CEM cells expressing human ENT1 transporter; type: functional
# Procedure, shortened: (§5)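 Human T-lymphocyte CEM cells with (CEM/hEnt-1) or lacking (CEM/hEnt-0) the hENT1 transporter were seeded at 60 000 cells/well with graded compound concentrations. Transporter-inhibition runs added dipyridamole (10 μM) or NBMPR (10 μM) to CEM/hEnt-1 cells. […] Ratios are formed against untreated CEM/hEnt-1 IC50. Mean of 2–4 experiments.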
# CCRF-CEM [13] = assay: Ratio of IC50 for ENT1 transporter-deficient human CEM cells to IC50 for human CEM cells expressing human ENT1 transporter after 72 hrs by cell counting; type: functional; procedure, shortened: as §5
# CCRF-CEM [14] = assay: Ratio of IC50 for human CEM cells expressing human ENT1 transporter in presence of dipyridamole to IC50 for human CEM cells expressing human ENT1 transporter; type: functional; procedure, shortened: as §5
# CCRF-CEM [15] = assay: Cytostatic activity against human CEM cells expressing human ENT1 transporter after 72 hrs by cell counting in presence of NBMPR; type: functional, cell-based; procedure, shortened: as §4
# [16] = Ratio of 5-FU IC50 to compound IC50 for mouse L1210/0 cells after 48 hrs by cell counting; type: functional
# L1210 [17] = assay: Ratio of IC50 for thymidine-kinase deficient mouse L1210 cells to IC50 for mouse L1210/0 cells after 48 hrs by cell counting; type: functional; procedure, shortened: as §1
# [18] = Stability of the compound in potassium phosphate buffer at pH 7.4 assessed as E.coli thymidine phosphorylase-mediated release of 5-FU after 5 mins by [19F] NMR spectroscopy; type: ADME; details: pH 7.4, 5 min
# Procedure, shortened: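 Compound (6.0 mg) in methanol-d4 plus 300 mM potassium phosphate buffer pH 7.4. […] 19F NMR recorded at 5 min, 14 h and 72 h at 25 °C, with 5-FU identified by its signal near δF 169.50 ppm.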
Structure (SMILES),Ratio IC50 (L1210 [1]),IC50 (CCRF-CEM [2]),IC50 (HeLa [3]),IC50 (L1210 [4]),IC50 (HeLa [5]),IC50 (CCRF-CEM [6]),IC50 (L1210 [7]),IC50 [8],IC50 (CCRF-CEM [9]),IC50 (CCRF-CEM [10]),IC50 (CCRF-CEM [11]),Ratio IC50 (CCRF-CEM [12]),Ratio IC50 (CCRF-CEM [13]),Ratio IC50 (CCRF-CEM [14]),IC50 (CCRF-CEM [15]),Ratio IC50 [16],Ratio IC50 (L1210 [17]),Stability [18]
CCCCCOC(=O)[C@H](CCSC)NP(=O)(OC[C@H]1O[C@@H](n2cc(F)c(=O)[nH]c2=O)C[C@@H]1O)Oc1ccccc1 (mixture of isomers),3.2,13 µM,7.1 µM,2200 nM,150 nM,350 nM,410 nM,130 nM,,,,,,,,,,
CSCC[C@H](NP(=O)(OC[C@H]1O[C@@H](n2cc(F)c(=O)[nH]c2=O)C[C@@H]1O)Oc1ccccc1)C(=O)OCc1ccccc1 (mixture of isomers),13,25 µM,11 µM,4100 nM,150 nM,280 nM,760 nM,58 nM,,,,,,,,,,
O=C(OCc1ccccc1)[C@@H]1CCCN1P(=O)(OC[C@H]1O[C@@H](n2cc(F)c(=O)[nH]c2=O)C[C@@H]1O)Oc1ccccc1 (mixture of isomers),51,28 µM,20 µM,31000 nM,1100 nM,980 nM,18000 nM,350 nM,,,,,,,,,,
CCOC(=O)C(C)(C)NP(=O)(OC[C@H]1O[C@@H](n2cc(F)c(=O)[nH]c2=O)C[C@@H]1O)Oc1ccccc1 (mixture of isomers),8.7,22 µM,17 µM,4600 nM,590 nM,650 nM,260 nM,30 nM,5800 nM,370 nM,2350 nM,2,7,2,2560 nM,,,
CC(C)(NP(=O)(OC[C@H]1O[C@@H](n2cc(F)c(=O)[nH]c2=O)C[C@@H]1O)Oc1ccccc1)C(=O)OCc1ccccc1 (mixture of isomers),0.69,4.8 µM,3.7 µM,180 nM,240 nM,230 nM,20 nM,29 nM,1200 nM,170 nM,260 nM,2,7,2,610 nM,,,
C[C@H](NP(=O)(OC[C@H]1O[C@@H](n2cc(F)c(=O)[nH]c2=O)C[C@@H]1O)Oc1cccc2ccccc12)C(=O)OCc1ccccc1 (mixture of isomers) [FOSIFLOXURIDINE NAFALBENAMIDE],2.27,0.31 µM,2.5 µM,45 nM,65 nM,68 nM,25 nM,11 nM,600 nM,50 nM,130 nM,2,7,2,260 nM,30,5,
O=c1[nH]c(=O)n([C@H]2C[C@H](O)[C@@H](COP(=O)(O)O)O2)cc1F [5-FLUORODEOXYURIDYLATE],,,,,,,,,3600 nM,50 nM,1740 nM,20,72,20,1060 nM,,,
O=c1[nH]c(=O)n([C@H]2C[C@H](O)[C@@H](CO)O2)cc1F [FLOXURIDINE],,,,,50 nM,22 nM,,,2500 nM,40 nM,,,,,800 nM,,,Unstable
O=c1[nH]cc(F)c(=O)[nH]1 [FLUOROURACIL],,12 µM,0.23 µM,320 nM,,,,,,,,,,,,,,Unstable
